Broadly, the viability is a read-out of living cells in per cent, often relative to untreated cells. The inhibition is the change of the read-out against control, counted positive when it falls.

Data on 14 molecules can be found in PubChem BioAssay.

Active and inactive are the calls of the source.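 How the source made its calls, unless noted: active means viability loss from added drug above about 55%, and viability with drug at most 40%, in both replicates (limit read from the data, passing the limit was not always enough); inconclusive means both conditions met in only one replicate; inactive means neither replicate meets both conditions.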

Assay [1] can be described thus: reducers of endogenous Her2 protein level, primary screen, SKBR3 breast tumor cells, AlphaScreen, ATP viability (AID 461;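 active means Her2 level under about 52% in both replicate screens, with viability over 70% of control, limit read from the data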;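 on Her2 level: lower value means less Her2 protein in the cells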;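 on viability: percent of carrier control wells set as 100% viability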). The note with it: 18-24 h, measured here: SKBR3 viability, ATP luminescence, at 10 µM. A general note: Alpha assays give light when donor and acceptor beads are brought close together.
Assay [2] deals with Receptor tyrosine-protein kinase erbB-2 (Homo sapiens) (UniProt P04626). The assay is described as above. Conditions: 18-24 h, at 10 µM, stronger effect = lower value.
Chain of Receptor tyrosine-protein kinase erbB-2 (Homo sapiens) (P04626 whole entry, looked up): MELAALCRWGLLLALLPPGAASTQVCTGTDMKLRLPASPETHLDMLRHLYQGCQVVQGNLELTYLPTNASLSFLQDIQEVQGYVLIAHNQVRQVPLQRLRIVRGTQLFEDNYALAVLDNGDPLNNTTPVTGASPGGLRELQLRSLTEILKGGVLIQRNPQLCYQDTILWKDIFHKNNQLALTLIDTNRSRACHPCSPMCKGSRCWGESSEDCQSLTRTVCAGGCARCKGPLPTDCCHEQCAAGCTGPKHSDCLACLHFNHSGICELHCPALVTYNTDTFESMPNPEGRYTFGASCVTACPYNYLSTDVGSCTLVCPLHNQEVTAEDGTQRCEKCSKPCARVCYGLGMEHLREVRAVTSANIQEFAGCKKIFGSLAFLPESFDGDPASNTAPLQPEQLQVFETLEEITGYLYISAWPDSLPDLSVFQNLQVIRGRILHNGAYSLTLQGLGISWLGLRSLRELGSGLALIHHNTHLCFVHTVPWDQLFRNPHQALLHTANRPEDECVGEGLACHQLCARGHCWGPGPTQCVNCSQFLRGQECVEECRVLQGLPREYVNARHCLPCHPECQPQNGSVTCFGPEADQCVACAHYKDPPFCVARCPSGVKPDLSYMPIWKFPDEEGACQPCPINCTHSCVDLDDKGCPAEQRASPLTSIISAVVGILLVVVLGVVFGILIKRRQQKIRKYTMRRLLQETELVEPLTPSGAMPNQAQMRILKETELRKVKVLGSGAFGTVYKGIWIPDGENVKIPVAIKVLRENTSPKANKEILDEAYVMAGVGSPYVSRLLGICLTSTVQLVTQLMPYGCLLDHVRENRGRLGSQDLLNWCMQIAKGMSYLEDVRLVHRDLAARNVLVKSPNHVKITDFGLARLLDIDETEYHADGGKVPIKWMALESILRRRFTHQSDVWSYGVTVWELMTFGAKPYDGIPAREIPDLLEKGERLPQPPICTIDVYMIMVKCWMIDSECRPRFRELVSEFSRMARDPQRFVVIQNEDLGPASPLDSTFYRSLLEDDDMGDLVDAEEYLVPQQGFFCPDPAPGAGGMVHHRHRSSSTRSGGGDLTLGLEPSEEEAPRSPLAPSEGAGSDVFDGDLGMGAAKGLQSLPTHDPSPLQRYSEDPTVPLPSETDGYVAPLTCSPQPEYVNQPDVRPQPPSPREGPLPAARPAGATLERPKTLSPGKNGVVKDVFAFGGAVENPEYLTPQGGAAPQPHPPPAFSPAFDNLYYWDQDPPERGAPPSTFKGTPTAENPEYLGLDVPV
Assay [3] is described as follows: SK-BR-3 cell growth inhibitors, pilot screen, 24 h, human (AID 572;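 active means viability at or below 10% of carrier control in both of two separate runs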;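 further: compound exposure lasted between 18 and 24 h rather than exactly 24 h; 100% = carrier-treated control wells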). Conditions: SK-BR-3 viability, CellTiter-Glo luminescence, at 10 µM, stronger effect = lower value. On the technique in general: In ATP-based viability assays light output follows the ATP content of the culture.
Assay [4] can be described thus: HUVEC growth inhibition – cell-based, human, primary screen (AID 575;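 active means viability at or below 30% in both replicate assays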;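 further: 100% = median of untreated cell wells with 0.1% DMSO on each plate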). The note with it: HUVEC proliferation, CellTiter-Glo luminescence, 72 h; at 10 µM; stronger effect = lower value. A digest of the protocol:
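Timing: 72 h treatment at 37 °C; material: HUVEC primary cells; technique: CellTiter-Glo luminescence measuring cellular ATP; controls: vehicle and MePR control wells; measure: percent of median DMSO-control luminescence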

The nature of assay [5]: growth inhibitors of H69AR lung tumor, primary screen, human, duplicate replicates (AID 580;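 active means viability at or under a set limit in both replicates, limit being median viability minus 3 SD, cut at about 48% in these data, passing the limit was not always enough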;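 further: 100% = mean luminescence of untreated wells and 0% = no signal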). The note with it: H69AR lung tumor cells viability, ATP luminescence, 72 h; at 10 µM; stronger effect = lower value.
A short description of assay [6]: reversal of MRP1-mediated doxorubicin resistance, pilot screen, H69AR cells, doxorubicin co-treatment (AID 601). The note with it: CellTiter-Glo, 72 h, at 10 µM; for differential viability (reversal): stronger effect = higher value.
Assay [7] is described as follows: 384-well plate pilot, post-Golgi transport modulator project, inhibition of yeast transport mutant growth (AID 636; in the data active means inhibition above about 31%). Conditions: absorbance 615 nm, about 18 h, stronger effect = higher value.
Assay [8] can be described thus: growth suppression of yeast trafficking mutant, preliminary HTS, modulators of trafficking downstream of Golgi apparatus project, 1536-format plate, OD 615 nm (AID 637; in the data active means inhibition above about 30%). The note with it: yeast transport mutant growth, absorbance 615 nm, 18 h; stronger effect = higher value.
The mark [9] stands for this setting: H69AR cells + 2 uM doxorubicin, measured here: viability with 2 uM doxorubicin, stronger effect = lower value.
[10] abbreviates: H69AR cells, compound alone cytotoxicity.

With `Cc1oc(C(=O)O)cc1CSCc1cc(C(=O)O)c(C)o1`, the viability was 104% in assay [1]; 104% (inactive) in assay [3]; 92.9% (inactive) in assay [4]; 103% (inactive) in assay [5]; 102% in assay [6] (setting [9]); 103% in assay [6] (setting [10]). In addition, in assay [2], the Her2 level was 94.5% (inactive). Also, the differential viability (reversal) in assay [6] (H69AR cells + 2 uM doxorubicin) is 1.31% (inactive). For the same molecule, the inhibition in assay [7] is -3.51% (inactive); in assay [8], -1.48% (inactive).

Take `CCC(C)(C)n1nnnc1C(c1ccc(OC)c(OC)c1)N1CCN(c2ccc(F)cc2)CC1` (stereo not given): the viability was 80% in assay [1]; 80% (inactive) in assay [3]; 89.2% (inactive) in assay [4]; 85.8% (inactive) in assay [5]; 54.5% in assay [6] (setting [9]); 85.8% in assay [6] (setting [10]). For the same molecule, in assay [2], the Her2 level is 93.5% (inactive). Further, in assay [6] (H69AR cells + 2 uM doxorubicin), the differential viability (reversal) is 31.3% (inactive). The inhibition in assay [7] is -1.95% (inactive); in assay [8], 2% (inactive).

For the molecule `O=C(c1ccc(Cl)c(F)c1F)N1CCCC1`, the viability in assay [1] is 88.5%; in assay [3], 88.5% (inactive); in assay [4] it was 98.4% (inactive); in assay [5], 102% (inactive); in assay [6] (setting [9]) it was 90.7%; in assay [6] (setting [10]), 102%. For the same molecule, the Her2 level in assay [2] was 106% (inactive). Further, in assay [6] (H69AR cells + 2 uM doxorubicin), the differential viability (reversal) was 11.3% (inactive). Moreover, the inhibition in assay [7] is -1.67% (inactive); in assay [8] it was -10.2% (inactive).

Turning to `CCCS(=O)(=O)NCCc1cc2cc(C)c(C)cc2[nH]c1=O`, the viability in assay [1] was 106%; in assay [3], 106% (inactive); in assay [4] it was 101% (inactive); in assay [5], 96.3% (inactive); in assay [6] (setting [9]), 87.7%; in assay [6] (setting [10]) it was 96.3%. In addition, in assay [2], the Her2 level was 90% (inactive). In assay [6] (H69AR cells + 2 uM doxorubicin), the differential viability (reversal) is 8.55% (inactive). For the same molecule, the inhibition in assay [7] was -8.22% (inactive); in assay [8], -0.63% (inactive).

Regarding `COc1cccc(C2C(C(=O)c3cc4ccccc4o3)=C(O)C(=O)N2CCN(C)C)c1OC` (stereo not given), the viability is 104% in assay [1]; 104% (inactive) in assay [3]; 96.8% (inactive) in assay [4]; 100% (inactive) in assay [5]; 95.4% in assay [6] (setting [9]); 100% in assay [6] (setting [10]). Moreover, the Her2 level in assay [2] was 94.5% (inactive). In addition, the differential viability (reversal) in assay [6] (H69AR cells + 2 uM doxorubicin) is 4.93% (inactive). In addition, the inhibition was -3.87% (inactive) in assay [7] and 11.3% (inactive) in assay [8].

Consider `COc1ccc(C(=O)N(Cc2ccco2)C(C(=O)NC2CCCC2)c2ccc(O)cc2)cc1OC` (stereo not given), for which the viability was 77.5% in assay [1]; 77.5% (inactive) in assay [3]; 76.8% (inactive) in assay [4]; 78.8% (inactive) in assay [5]; 80.4% in assay [6] (setting [9]); 78.8% in assay [6] (setting [10]). Also, the Her2 level in assay [2] is 85% (inactive). The differential viability (reversal) in assay [6] (H69AR cells + 2 uM doxorubicin) is -1.66% (inactive). Further, the results for the inhibition in assay [7] and in assay [8] were -1.32% (inactive) and -8% (inactive), respectively.

With `CCOC(=O)c1c(C)[nH]c(C(=O)COC(=O)C2CC2C)c1C` (stereo not given), the viability in assay [1] is 117%; in assay [3], 117% (inactive); in assay [4] it was 99.4% (inactive); in assay [5], 102% (inactive); in assay [6] (setting [9]), 85.8%; in assay [6] (setting [10]), 102%. Moreover, in assay [2], the Her2 level was 116% (inactive). Also, the differential viability (reversal) in assay [6] (H69AR cells + 2 uM doxorubicin) is 15.7% (inactive). Also, the results for the inhibition in assay [7] and in assay [8] were -4.93% (inactive) and 0.48% (inactive), respectively.

With `Cc1ccc(NCc2nnc(SCC(=O)N3CCCCC3)n2CC2CCCO2)c(C)c1` (stereo not given), the viability in assay [1] was 94.5%; in assay [3], 94.5% (inactive); in assay [4] it was 106% (inactive); in assay [5], 88.7% (inactive); in assay [6] (setting [9]) it was 87%; in assay [6] (setting [10]), 88.7%. Also, the Her2 level in assay [2] was 99% (inactive). In addition, in assay [6] (H69AR cells + 2 uM doxorubicin), the differential viability (reversal) is 1.68% (inactive). Besides, the values for the inhibition in assay [7] and in assay [8] were -6.8% (inactive) and 1.13% (inactive), respectively.

For the molecule `Cc1onc(-c2ccccc2)c1C(=O)Nc1ccnn1C1CCCCC1`, the viability was 99.5% in assay [1]; 99.5% (inactive) in assay [3]; 91.3% (inactive) in assay [4]; 90.6% (inactive) in assay [5]; 95.3% in assay [6] (setting [9]); 90.6% in assay [6] (setting [10]). Further, the Her2 level in assay [2] is 97.5% (inactive). Further, the differential viability (reversal) in assay [6] (H69AR cells + 2 uM doxorubicin) was -4.68% (inactive). The inhibition in assay [7] is -5.6% (inactive); in assay [8] it was -2.95% (inactive).

`CC1(C)Cc2noc(N)c2C(C)(C)N1O`: the viability is 121% in assay [1]; 121% (inactive) in assay [3]; 89.5% (inactive) in assay [4]; 95.6% (inactive) in assay [5]; 80.8% in assay [6] (setting [9]); 95.6% in assay [6] (setting [10]). The Her2 level in assay [2] was 91% (inactive). The differential viability (reversal) in assay [6] (H69AR cells + 2 uM doxorubicin) is 14.8% (inactive). For the same molecule, the inhibition in assay [7] is -4.61% (inactive); in assay [8] it was 2.7% (inactive).

On to `CCCn1c(NC(=O)C2COc3ccccc3O2)nc2ccccc21` (stereo not given), for which the viability in assay [1] is 99.5%; in assay [3], 99.5% (inactive); in assay [4], 66.1% (inactive); in assay [5], 67.8% (inactive); in assay [6] (setting [9]), 81.6%; in assay [6] (setting [10]), 67.8%. Also, in assay [2], the Her2 level is 90% (inactive). Further, in assay [6] (H69AR cells + 2 uM doxorubicin), the differential viability (reversal) was -13.7% (inactive). Moreover, the inhibition in assay [7] was -3.47% (inactive); in assay [8] it was 5.74% (inactive).

`CC(=O)N1CCN(S(=O)(=O)c2cccc(C(=O)Nc3ccc4c(c3)CCC4)c2)CC1`: the viability in assay [1] is 76.5%; in assay [3], 76.5% (inactive); in assay [4], 77.9% (inactive); in assay [5], 98% (inactive); in assay [6] (setting [9]), 93.2%; in assay [6] (setting [10]) it was 98%. The Her2 level in assay [2] is 90.5% (inactive). In assay [6] (H69AR cells + 2 uM doxorubicin), the differential viability (reversal) was 4.81% (inactive). Besides, the inhibition was -5.53% (inactive) in assay [7] and 5% (inactive) in assay [8].

Take `COCCn1c(SCC(=O)Nc2cccc(OC)c2)nnc1-c1ccccc1`: the viability in assay [1] was 101%; in assay [3] it was 101% (inactive); in assay [4], 90.1% (inactive); in assay [5], 103% (inactive); in assay [6] (setting [9]), 96.6%; in assay [6] (setting [10]), 103%. The Her2 level in assay [2] is 99.5% (inactive). The differential viability (reversal) in assay [6] (H69AR cells + 2 uM doxorubicin) is 6.8% (inactive). Also, the inhibition is -3.51% (inactive) in assay [7] and 4.43% (inactive) in assay [8].

As for `COc1cc(C2C(C#N)=C(N)OC3=C2C(=O)CCC3)ccc1OC(=O)N1CCOCC1` (stereo not given), the viability in assay [1] is 132%; in assay [3], 132% (inactive); in assay [4], 93% (inactive); in assay [5], 87.3% (inactive); in assay [6] (setting [9]), 83.6%; in assay [6] (setting [10]), 87.3%. The Her2 level in assay [2] is 91.5% (inactive). In assay [6] (H69AR cells + 2 uM doxorubicin), the differential viability (reversal) was 3.67% (inactive). Further, the figures for the inhibition in assay [7] and in assay [8] were -5.87% (inactive) and -0.66% (inactive), respectively.
